Only a selection was taken, and hits are over-represented in it overall.
Fibroblast inh = antiproliferative effect on LL 47 fibroblasts – human, LL 47 cells, CellTiter-Glo luminescence, primary screen | AID 719, 2007 | LL 47 human lung fibroblast viability, ATP luminescence; stronger effect = lower value | viability, % at 10 µM | hit rate 1.1% among 85,000;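 active = viability at or below 50% in the single dose screen; inactive = viability above 50%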;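 also: compound exposure lasted 72 h before the ATP readout; 100% = median luminescence of untreated cell-only wells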
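Material: human lung fibroblast line LL 47, low passage; Evaluation: viability percentage against median untreated-cell control; Buffer or medium: 15% FBS in IMEM; Incubation: 72 h compound exposure at 37 °C after overnight plating; Dosing: 0.1% DMSO in all compound wells; Measured by: CellTiter-Glo luminescence.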
HUVEC inhibit = inhibitors of HUVEC proliferation, primary screen, cell-based, 384-well | CellTiter-Glo luminescence, 72 h; stronger effect = lower value | viability, % at 10 µM (by protocol) | hit rate 1.1% among 86,000 | AID 648, 2007;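 active = viability at or below 30%; inactive = viability above 30%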;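 also: 100% = median luminescence of DMSO-only cell control wells on each plate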
H69AR growth 86K = proliferation blockers of H69AR lung cancer cells, primary screen, cell-based, human, 86K library | hit rate 6% among 85,000 | viability, % at 10 µM | AID 598, 2007 | H69AR lung tumor viability, ATP luminescence, 72 h; stronger effect = lower value;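 active = viability at or below 40%; inactive = viability above 40%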;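 also: multidrug resistant small cell line overexpressing MRP-1 efflux transporter; 100% = mean luminescence of untreated control wells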
HCT116 bCat-KO = primary screen for growth suppressors in beta-catenin knockout HCT116 cells (colon tumor, human) | HCT116 beta-catenin knockout viability, CellTiter-Glo, 60 h; stronger effect = lower value | viability, % at 10 µM | hit rate 1.5% among 140,000;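 active = viability at or under a set limit, the compound median less 4 SD, cut at about 6% in these data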;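 also: 0% = Hyamine 1622 control at 20 µM and 100% = untreated cell control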
PTEN del growth = growth suppression of PTEN-null HCT116, primary screen, cell-based, CellTiter-Glo | HCT116 PTEN-null viability, 60 h; stronger effect = lower value | viability, % at 10 µM | hit rate 1.2% among 140,000 | AID 827, 2007;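 active = viability at or below a set limit, 4 SD under the median of all tested compounds, cut at about 3.7% in these data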;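 also: PTEN knockout HCT116 line with beta catenin targeted HCT116 as companion control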
Starred values were filed as active, the others as inactive.

For COC(=O)c1ccc(-c2ccco2)n1Cc1nc(-c2ccc(OC)c(OC)c2)oc1C the results were Fibroblast inh 89, HUVEC inhibit 81, H69AR growth 86K 36*, HCT116 bCat-KO 43 and PTEN del growth 48.
For CSc1cc(-c2ccccc2)n(Cc2c(Cl)cccc2Cl)c(=O)c1C#N the results were Fibroblast inh 33*, HUVEC inhibit 29, H69AR growth 86K 12*, HCT116 bCat-KO 26 and PTEN del growth 30.
`CCOC(=O)c1c(NC(=O)c2ccco2)n(C2CCCCC2)c2nc3ccccc3nc12` gave Fibroblast inh 105, HUVEC inhibit 96, H69AR growth 86K 36*, HCT116 bCat-KO 71 and PTEN del growth 65.
COc1ccc(NC(=O)CSc2nnc(C3CC3)n2-c2ccccc2)cc1 was read as Fibroblast inh 95, HUVEC inhibit 91, H69AR growth 86K 94, HCT116 bCat-KO 92 and PTEN del growth 96.
For COc1ccc2[nH]c(=O)c(CN(CCc3ccccc3)Cc3nnnn3CC3CCCO3)cc2c1 (configuration not stated) the results were Fibroblast inh 93, HUVEC inhibit 83, H69AR growth 86K 27*, HCT116 bCat-KO 95 and PTEN del growth 80.
Screening CCC(C)NCC(=O)Nc1ccc(-c2nc3cc(NC(=O)CNC(C)CC)ccc3o2)cc1 (configuration not stated) returned Fibroblast inh 2.9*, HUVEC inhibit 25*, H69AR growth 86K 60, HCT116 bCat-KO 0.6* and PTEN del growth 0.8*.
Screening CCOc1cc(OCC)cc(C(=O)Nc2cccc(C(C)=O)c2)c1 returned HCT116 bCat-KO 96 and PTEN del growth 100.
CCOC(=O)c1snc(C(=O)NC2CCCCC2)c1N was read as Fibroblast inh 101, HUVEC inhibit 110, H69AR growth 86K 98, HCT116 bCat-KO 101 and PTEN del growth 95.
Screening C=CCn1c(SCC(=O)NCc2ccc3c(c2)OCO3)nc2scc(-c3ccc(F)cc3)c2c1=O returned HCT116 bCat-KO 63 and PTEN del growth 73.
Screening CCC(=O)Nc1cc(C(=O)OC(C(=O)c2ccc(C)c(C)c2)c2ccccc2)ccc1C (configuration not stated) returned HCT116 bCat-KO 73 and PTEN del growth 67.
For Cc1ccc(C(=O)CSc2nn3c(=O)c(C(C)(C)C)nnc3s2)cc1 the results were Fibroblast inh 99, HUVEC inhibit 71, H69AR growth 86K 53, HCT116 bCat-KO 90 and PTEN del growth 86.
`COc1ccc2c(c1)c(=O)oc1cc3occ(C(C)(C)C)c3cc12` gave Fibroblast inh 58, HUVEC inhibit 40, H69AR growth 86K 13*, HCT116 bCat-KO 95 and PTEN del growth 87.
`Cc1cc(C(=O)N/N=C/c2cc(Br)ccc2OC(=O)c2ccc(Br)cc2)n[nH]1` gave HCT116 bCat-KO 14 and PTEN del growth 9.
`CCOc1ccc(N2C(=O)CC(Sc3ncccn3)C2=O)cc1` (configuration not stated) gave Fibroblast inh 97, HUVEC inhibit 86, H69AR growth 86K 88, HCT116 bCat-KO 92 and PTEN del growth 98.
COc1ccc(C(=O)c2ccccc2)c2c(O)ccc(C(=O)c3ccccc3)c12 was read as Fibroblast inh 92, HUVEC inhibit 34, H69AR growth 86K 91, HCT116 bCat-KO 18 and PTEN del growth 17.
COc1cc(C2C(C#N)=C(N)Oc3cc(N(C)C)ccc32)cc2c1OCO2 (configuration not stated) was read as Fibroblast inh 51, HUVEC inhibit 53, H69AR growth 86K 27*, HCT116 bCat-KO 13 and PTEN del growth 17.
For COC(=O)c1cn(NC(=O)/C=C/c2cc(OC)ccc2OC)c(=O)c2ccccc12 the results were HCT116 bCat-KO 89 and PTEN del growth 83.
Screening O=c1[nH]c(=O)n(Cc2ccccc2)c2nc(-c3ccco3)cc(C(F)(F)F)c12 returned Fibroblast inh 58, HUVEC inhibit 44, H69AR growth 86K 31*, HCT116 bCat-KO 75 and PTEN del growth 51.
Cc1cc(C)nc(-n2nc(C)cc2NC(=O)CN2CCc3ccccc3C2)n1 was read as Fibroblast inh 83, HUVEC inhibit 82, H69AR growth 86K 6.4*, HCT116 bCat-KO 5.1* and PTEN del growth 2.7*.
COC(=O)c1ccc(/C=C/C(=O)c2ccc(OC)cc2)cc1 was read as HCT116 bCat-KO 11 and PTEN del growth 7.
Screening C#CC(C)(CC)NC(=O)Cn1nnc(-c2ccc(S(C)(=O)=O)cc2)n1 (configuration not stated) returned Fibroblast inh 105, HUVEC inhibit 98, H69AR growth 86K 110, HCT116 bCat-KO 94 and PTEN del growth 90.
`Cc1ccc(/C=N/NC(=O)C(C)Oc2ccccc2[N+](=O)[O-])s1` (configuration not stated) gave HCT116 bCat-KO 92 and PTEN del growth 91.
For CCOC(=O)/C=C/C(=O)Nc1ccccc1-c1ccccc1NC(=O)/C=C/C(=O)OCC the results were HCT116 bCat-KO 3.9* and PTEN del growth 2.0*.
CCCn1c(NC(=O)c2ccc(Br)cc2)nc2ccccc21 was read as Fibroblast inh 66, HUVEC inhibit 74, H69AR growth 86K 32*, HCT116 bCat-KO 63 and PTEN del growth 62.
COc1ccc(C2=NOC3(CC(=O)N(c4ccc5ccccc5c4)C3=O)C2)c(OC)c1 (configuration not stated) was read as HCT116 bCat-KO 88 and PTEN del growth 93.
Screening O=C(OCc1ccc(Cl)cc1)c1ccccc1C(=O)c1ccccc1 returned HCT116 bCat-KO 83 and PTEN del growth 82.
Screening Cc1nc2cc(N3CCOCC3)c(NC(=O)C3CC3)cc2c(=O)n1Cc1ccccc1 returned Fibroblast inh 103, HUVEC inhibit 95 and H69AR growth 86K 100.
`C/C(Cn1nc([N+](=O)[O-])cc1C)=N\NC(=O)COc1c(Cl)cc(Cl)cc1Cl` gave HCT116 bCat-KO 79 and PTEN del growth 93.
`O=C(/C=C/NNC(=O)c1ccccc1)c1ccc(Br)cc1` gave Fibroblast inh 59, HUVEC inhibit 73, H69AR growth 86K 34*, HCT116 bCat-KO 90 and PTEN del growth 99.

Compound activity (PubChem)
